# Screening data from PubChem.
# Compounds with a hit are over-represented: about 1.2% of the library has one in this group of screens.
# Diaph inh CS: diaphorase inhibition or chemical oxidation counter-screen; diaphorase resazurin-to-resorufin fluorescence, NADH, 16 min; bacterial (C. kluyveri) enzyme, not human; inhibition, % at 20 µM; 190,000 compounds, 0.69% hits;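 active = primary screen inhibition at 20 µM above a set limit, cut at about 50% in these data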;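 note: plate controls were DMSO with full reaction for no effect and wells lacking NADH for full effect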
#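 Assay system: diaphorase enzyme from Clostridium kluyveri; Input: enzyme working solution with 0.14 U/mL diaphorase; Timing: 16 min at room temperature; Technique: resorufin fluorescence, excitation 544 nm, emission 590 nm; Benchmarks: positive control minus NADH, DMSO neutral control.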
# HKDC1 inh: HKDC1 (human) hexokinase inhibition; recombinant HKDC1, G6PDH/diaphorase resazurin coupled fluorescence; inhibition, % at 20 µM; 340,000 compounds, 0.16% hits;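 active = inhibition above about 35% when tested at 20 µM, limit read from the data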;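 note: plate controls were DMSO wells with enzyme for no effect and DMSO wells lacking enzyme for full effect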
#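 test system = in-house recombinant HK5 (HKDC1) enzyme | amount = HKDC1 at 5 µg/mL | control set = DMSO-enzyme wells negative, buffer-substituted wells positive | compound = one dose of 20 µM, 1% DMSO | schedule = reaction time 90 min, room temperature, protected from light | technique = resorufin fluorescence at 613 nm | reagent = glucose with 1 mM ATP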
# PfGluPho inh: PfG6PD (Plasmodium falciparum) enzyme inhibition; 350,000 compounds, 0.78% hits; inhibition, % at 20 µM; AID 504690; PfGluPho enzyme, NADPH resazurin-diaphorase fluorescence;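 active = inhibition reaching at least a set limit at 20 µM in the primary screen, cut at about 59% in these data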;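 note: 0% = DMSO wells with substrate and 100% = DMSO wells lacking glucose-6-phosphate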
# Tb hexokinase: T. brucei hexokinase 1 inhibition; inhibition, % at 10 µM; 220,000 compounds, 0.11% hits; recombinant TbHK1, G6PDH-coupled NADH A340;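 active = inhibition of 50% or more in the single-dose primary screen; inactive = inhibition below 50%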
# G6PDH CS: counter-screen for G6PDH assay hits: L. mesenteroides G6PDH inhibition. AID 1020. 200,000 compounds, 0.12% hits. inhibition, % at 5 µM. Purified L. mesenteroides G6PDH, diaphorase/resazurin coupled fluorescence, 45 min; in the data active = inhibition above about 50%
# PfGluPho conf: confirmation of Plasmodium falciparum G6PD inhibitors; shares compounds with PfGluPho inh; recombinant PfGluPho, NADPH-diaphorase-resazurin fluorescence; inhibition, % at 20 µM; 2,400 compounds, 34% hits;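 active = inhibition of at least 50% at 20 µM in any single replicate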;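 note: 0% = DMSO with substrate and 100% = DMSO lacking glucose-6-phosphate substrate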
# Diaphorase 10uM: diaphorase inhibition or oxidation at 10 uM NADPH; shares compounds with PfGluPho inh; diaphorase-coupled resazurin reduction, fluorescence, NADPH 10 uM; inhibition, % at 20 µM; 820 compounds, 39% hits; AID 504862;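 active = average inhibition reaching 50% or more with the compound at 20 µM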;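 note: resorufin red fluorescence formed as diaphorase reduces resazurin using NADPH; 0% = DMSO with enzyme and 100% = DMSO without enzyme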
# Diaph ctr 30uM: inhibits diaphorase or oxidizes, flagging false PfG6PD hits; AID 504863; Diaphorase/resazurin coupled assay, resorufin fluorescence, 30 uM NADPH; shares compounds with PfGluPho inh; 820 compounds, 29% hits; inhibition, % at 20 µM;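 active = inhibition averaging 50% or more, tested at 20 µM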;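 note: 0% = DMSO with enzyme and 100% = DMSO wells lacking diaphorase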
# * hit, by the source's call; nt = no result given.
SMILES,Diaph inh CS,HKDC1 inh,PfGluPho inh,Tb hexokinase,G6PDH CS,PfGluPho conf,others
COC(=O)NC(=S)Nc1ccc(Oc2ccc(Cl)cc2Cl)c(Cl)c1,21,9,82*,-7,0,12,
CCOC(=O)c1cnc(-c2cccc(OC)c2)[nH]c1=O,14,-8,96*,-6,5,78*,Diaphorase 10uM=75*;Diaph ctr 30uM=56*
COc1ccc(Cl)cc1NC(=O)CN(C)C(=O)Cc1ccc2c(c1)CCC2,nt,4,84*,nt,nt,57*,Diaphorase 10uM=53*;Diaph ctr 30uM=52*
Nn1c(SCC(=O)NC(=O)Nc2ccc3c(c2)OCCO3)nnc1C1CC1,21,-12,-1,5,-2,nt,
Cc1ccn2c(Cc3ccccc3)c(-c3ccc(F)cc3)nc2c1,nt,nt,77*,nt,nt,10,
c1cc2c(cc1NC1CCCCCC1)OCO2,nt,5,62*,nt,nt,61*,Diaphorase 10uM=2;Diaph ctr 30uM=-2
Cc1ccc(C(=O)/C=C/c2ccc(-c3ccc(C)cc3)o2)cc1,18,6,40,19,4,nt,
COC(=O)CCN(c1ccccc1)S(=O)(=O)c1cc(-c2cc(C)no2)ccc1OC,nt,-3,-16,nt,nt,nt,
CN(Cc1ccccc1)C(=O)c1cccc(NC(=O)Cc2ccc(NC(=O)C3CCN(C(=O)C4CC4)CC3)cc2)c1,nt,-5,6,nt,nt,nt,
O=C(Nc1nnc(S(=O)(=O)N2CCCCC2)s1)c1ccc(Cl)cc1,nt,0,106*,nt,nt,44*,Diaphorase 10uM=59*;Diaph ctr 30uM=32
CNC(=S)N/N=C/c1c(C(=O)OC)cnn1-c1ccc(F)cc1F,nt,-3,68*,-60,nt,23,
O=C(Nc1ccc(C(O)(C(F)(F)F)C(F)(F)F)cc1)c1ccc(Cl)c([N+](=O)[O-])c1,24,7,63*,12,9,-10,
CC(OC(=O)c1ccccc1C(=O)N(C)c1ccccc1)C(=O)Nc1ccc(C(N)=O)cc1 (stereo not drawn),nt,-3,13,nt,nt,nt,
O=C(Nc1ccccc1)c1cc2ccccc2s1,nt,-2,71*,nt,nt,15,
COc1ccc(C(=O)N=c2sc3c(C)ccc(OC)c3n2C)cc1OC,nt,1,22,-38,nt,nt,
COc1cccc(N2[C@@H](CC(=O)O)c3cc(C(F)(F)F)ccc3S2(=O)=O)c1,nt,2,72*,nt,nt,26,
O=C(O)c1c(Cl)cccc1Nc1ccccc1,nt,-1,-18,nt,nt,nt,
Cc1cccc(CSc2nc(N)c(C#N)c(-c3cccs3)c2C#N)c1,18,5,15,8,4,nt,
COC1=C(c2ccccc2)C(=O)c2ccccc2C1=O,8,11,24,-2,46,nt,
COc1ccc(NC(=O)CN(c2ccccc2)S(=O)(=O)N(C)C)cc1OC,1,-6,4,4,11,nt,
NC(=S)NNc1cc(Cl)cc(Cl)c1,22,-3,71*,1,11,14,
CSC1SCC2C(=O)N(C)C(C(C)C)C(=O)OCC(NC(=O)c3cnc4ccccc4n3)C(=O)NC(C)C(=O)N(C)C1C(=O)N(C)C(C(C)C)C(=O)OCC(NC(=O)c1cnc3ccccc3n1)C(=O)NC(C)C(=O)N2C (stereo not drawn),nt,14,59*,nt,nt,8,
COC(=O)/C=c1/sc2nc3ccccc3n2c1=O,-2,-32,75*,8,9,40,
O=C(Cc1ccccc1)c1ccccc1C(=O)N1CCCCC1,nt,-2,0,nt,nt,nt,
Cc1cc(/C=N/NC(=O)c2cc3ccccc3o2)c(C)n1C,nt,0,18,nt,nt,nt,
SMILES,Diaph inh CS,HKDC1 inh,PfGluPho inh,Tb hexokinase,G6PDH CS,PfGluPho conf,others
Cc1sc2ncnc(SCC(=O)NCC3CCCO3)c2c1C (stereo not drawn),nt,-2,2,nt,nt,nt,
CCc1ccc(CCC(=O)N2CCN(S(=O)(=O)c3ccc(Br)cc3)CC2)cc1,nt,nt,12,nt,nt,nt,
CC(=O)OCCCNc1cc(Sc2nc3ccccc3s2)c2nonc2c1[N+](=O)[O-],62*,22,99*,4,-68,63*,Diaphorase 10uM=-18;Diaph ctr 30uM=-11
CN1CCN(C(=S)c2ccc(N(C)C)cc2)CC1,-2,-9,48,-13,10,nt,
C(=N\Nc1nc2ccccc2[nH]1)/c1ccccn1,-4,-9,64*,-13,9,54*,Diaphorase 10uM=-27;Diaph ctr 30uM=2
NC(=O)CCC(C(=O)O)N1C(=O)C2C3CCC(C3)C2C1=O (stereo not drawn),nt,nt,3,nt,nt,nt,
COc1cc(NC(=O)C2CC(c3cccc(Br)c3)=NO2)cc(OC)c1OC (stereo not drawn),nt,6,-11,nt,nt,nt,
NC(=S)NN=Cc1c[nH]c2nccnc12,nt,nt,76*,nt,nt,17,
